Test results reported in publication PMC6044948 (ACS Omega, 2017).
Converted amounts (≈) assume the structure as drawn.

Tests used:
[1] = Intrinsic solubility of CPT/HCPT; type: physicochemical; details: PBS (CPT); NaD2PO4 buffer (HCPT), aqueous buffer, thermodynamic from solid
In short: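 Excess solid stirred at room temperature, then undissolved material removed by centrifugation. In PBS: stirred 6 h; supernatant quantified by UV–vis against an absorbance standard curve. In NaD2PO4 (10 mM, pD 7.4): stirred 3 h; supernatant quantified by 1H NMR integration against a known concentration of 1,3,5-benzenetricarboxylic acid as internal reference.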

[2] = Solubility enhancement assay with WP6; type: physicochemical; details: for solubility at 3 h: NaD2PO4 buffer with WP6, pH 7.4; for solubility enhancement in the presence of WP6: versus intrinsic solubility
In short: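 Excess solid test compound stirred 3 h at room temperature in NaD2PO4 (10 mM, pD 7.4) containing a known concentration of pillararene host. Undissolved drug removed by centrifugation. Supernatant drug quantified by 1H NMR integration against subsequently added 1,3,5-benzenetricarboxylic acid as internal reference. Each point in triplicate; phase solubility diagrams plotted; enhancement taken relative to intrinsic solubility.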

[3] = system: Hela cells; experiment: In vitro cytotoxicity against cancer cells, CCK-8 assay; type: cell-based; details: Homo sapiens, 24 h
In short: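 HeLa cells seeded at 4 × 10^3/well and cultured 12 h, then given fresh medium with free test compound, pillararene host alone, or host-loaded test compound for 24 h. Drug range 5 × 10–4–5 × 101 μM; host alone 5 × 10–3–5 × 102 μM. CCK-8 added for 3 h, OD read at 450 nm. Viability was set relative to a medium-only control (100%). IC50 is the concentration giving 50% viability. Mean ± SD, n = 6; Student's t test.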

SMILES	solubility [1]	solubility at 3 h [2]	solubility enhancement in the presence of WP6 [2]	IC50 [3]
CC[C@@]1(O)C(=O)OCc2c1cc1n(c2=O)Cc2cc3ccccc3nc2-1 [CPT, 20-(S)-camptothecin]	5 µM (≈ 1.74 µg/mL)	> 1000 µM	380 times	800 nM
CC[C@@]1(O)C(=O)OCc2c1cc1n(c2=O)Cc2cc3cc(O)ccc3nc2-1 [HCPT, 10-hydroxycamptothecin]	29 µM (≈ 10.6 µg/mL)	> 1000 µM	40 times	1300 nM
